Experimental findings from ChEMBL document CHEMBL4831535, “Reducing the Toxicity of Designer Aminoglycosides as Nonsense Mutation Readthrough Agents for Therapeutic Targets” (ACS Med Chem Lett, 2021) are described below.

SMILES strings stand for the structures. Active and inactive are the calls of the source. No cut-off for these calls is given here.

Holding throughout (type): cell-based
Series [1] relates to Premature termination codon. The series is described as follows: Induction of read through activity at TP53 R213X mutant premature termination codon in human DMS-114 cells assessed as expression of full length p53 levels at 62 ug/ml measured after 48 hrs by capillary electrophoresis western analysis. Particulars: dose 62.0 µg/ml. A digest of the protocol: (§1)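 DMS-114 cells exposed to a range of concentrations for 48 h. Full-length and truncated p53 measured by capillary electrophoresis western analysis, with vinculin as loading control. Full-length p53 expressed as a normalized percent amount.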

The test system of series [2] is DMS-114. The series is described as follows: Cytotoxicity against human DMS-114 cells assessed as reduction in cell viability at up to 62 ug/ml. The settings on record: dose <=62 µg/ml.
The subject of series [3] is DMS-114. The series is described as follows: Cytotoxicity against human DMS-114 cells assessed as reduction in cell viability at 125 ug/ml. The settings on record: dose 125 µg/ml.
The test system of series [4] is Fibroblast. Briefly: Cytotoxicity against human fibroblast assessed as reduction in cell viability at 1 mg/ml measured after 48 hrs by fluorescent live-cell promega ApoLive-glo multiplex assay relative to control. A digest of the protocol:
(§2)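 Wild-type fibroblasts exposed to a range of concentrations for 48 h. Cell viability read out with the ApoLive-Glo Multiplex Assay.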

Series [5] concerns Premature termination codon. The series is described as follows: Induction of read through activity at TP53 R213X mutant premature termination codon in human DMS-114 cells assessed as increase in production of full length p53 at 125 ug/ml measured after 48 hrs by capillary electrophoresis western analysis. Particulars: dose 125.0 µg/ml. The method in brief:
as §1

Series [6] relates to Premature termination codon. The series is described as follows: Induction of read through activity at TP53 R213X mutant premature termination codon in human DMS-114 cells assessed as increase in production of full length p53 at 500 ug/ml measured after 48 hrs by capillary electrophoresis western analysis relative to control. Particulars: dose 500.0 µg/ml. A digest of the protocol: as §1

Series [7] concerns DMS-114. The series is described as follows: Cytotoxicity against human DMS-114 cells assessed as reduction in cell viability at up tp 500 ug/ml. Particulars: dose 500 µg/ml.
Series [8] has as its system Fibroblast. Briefly: Cytotoxicity against human fibroblast assessed as reduction in cell viability at up to 0.5 mg/ml measured after 48 hrs by fluorescent live-cell promega ApoLive-glo multiplex assay. A digest of the protocol: as §2
In series [9] the test system is Premature termination codon. Briefly: Induction of read through activity at TP53 R213X mutant premature termination codon in human DMS-114 cells assessed as increase in production of full length p53 at 31 to 250 ug/ml measured after 48 hrs by capillary electrophoresis western analysis. Particulars: dose 31-250 µg/ml. The method in brief:
as §1

Series [10] has as its system Premature termination codon. Briefly: Induction of read through activity at TP53 R213X mutant premature termination codon in human DMS-114 cells assessed as increase in production of full length p53 at up to 500 ug/ml measured after 48 hrs by capillary electrophoresis western analysis. Particulars: dose microg/ml <=500, time 48.0 hrs. The method in brief:
as §1

As to `C[C@H](N)[C@H]1O[C@@H](O[C@@H]2[C@@H](O)[C@H](N)C[C@H](N)[C@@H]2O[C@H]2O[C@H]([C@@H](C)O)[C@@H](O)[C@H](O)[C@H]2N)[C@H](O)[C@@H]1O`, the outcome in series [1] was Active. For the same compound, the Activity result in the series with DMS-114 [2] was “Non-Toxic”; with DMS-114 [3] it was “Toxic”; in the series with Fibroblast [4] it was 50%.
With `C[C@H](N)[C@H]1O[C@@H](O[C@@H]2[C@@H](O)[C@H](N)C[C@H](N)[C@H]2O[C@H]2O[C@H]([C@@H](C)O)[C@@H](O)[C@H](O)[C@H]2O)[C@H](O)[C@@H]1O`, the result in series [5] was Active. Besides, the figures for the Activity (in [6]; in the series with DMS-114 [7]; in the series on Fibroblast [8]) were 18%, “Non-Toxic” and “Non-Toxic”, respectively.
With `C[C@H](N)[C@H]1O[C@@H](O[C@@H]2[C@@H](O)[C@H](N)C[C@H](N)[C@H]2O[C@H]2O[C@H]([C@H](O)CO)[C@@H](O)[C@H](O)[C@H]2O)[C@H](O)[C@@H]1O`, the Activity result with DMS-114 [7] is on record as “Non-Toxic”; in the series on Fibroblast [8], “Non-Toxic”; in the series on Fibroblast [4], 15%. Further, the result in [9] was Active.
As for `C[C@H](N)[C@H]1O[C@@H](O[C@@H]2[C@@H](O)[C@H](N)C[C@H](N)[C@H]2O[C@H]2O[C@H]([C@H](C)O)[C@@H](O)[C@H](O)[C@H]2O)[C@H](O)[C@@H]1O`, the result in [10] was inactive. Besides, in the series on DMS-114 [7], the Activity entry is on record as “Non-Toxic”.
Take `C[C@H](N)[C@H]1O[C@@H](O[C@@H]2[C@@H](O)[C@H](N)C[C@H](N)[C@H]2O[C@H]2O[C@H]([C@@H](C)N)[C@@H](O)[C@H](O)[C@H]2O)[C@H](O)[C@@H]1O`: the result in series [10] was inactive.
